Measured values as given in ChEMBL document CHEMBL2163271, “Antitumor agents 295. E-ring hydroxylated antofine and cryptopleurine analogues as antiproliferative agents: design, synthesis, and mechanistic studies” (J Med Chem, 2012).
The source made the active and inactive calls. No cut-off for these calls is given here.

What was measured:
KB = experiment: Cytotoxicity against human KB cells after 2 hrs by methylene blue staining-based spectrophotometric analysis; assay type: functional, cell-based
[1] = Cytotoxicity against human KBVIN cells overexpressing P-gp after 2 hrs by methylene blue staining-based spectrophotometric analysis; assay type: functional, cell-based
DU-145 = experiment: Cytotoxicity against human DU145 cells after 2 hrs by methylene blue staining-based spectrophotometric analysis; assay type: functional, cell-based; settings: DU-145, 2 h
A549 [2] = experiment: Cytotoxicity against human A549 cells after 2 hrs by methylene blue staining-based spectrophotometric analysis; assay type: functional, cell-based; settings: A549, 2 h
SK-BR-3 = experiment: Cytotoxicity against human SKBR3 cells after 2 hrs by methylene blue staining-based spectrophotometric analysis; assay type: functional, cell-based; settings: SK-BR-3, 2 h
MRC5 = experiment: Cytotoxicity against human MRC5 cells assessed as cell viability after 48 hrs by SRB assay; assay type: functional, cell-based; settings: MRC5, 48 h
A549 [3] = experiment: Cytotoxicity against human A549 cells assessed as cell viability after 48 hrs by SRB assay; assay type: functional, cell-based; settings: A549, 48 h
HCT-8 = experiment: Cytotoxicity against human HCT8 cells after 2 hrs by methylene blue staining-based spectrophotometric analysis; assay type: functional, cell-based; settings: HCT-8, 2 h
A549 [4] = experiment: Downregulation of cyclin D protein expression in human A549 cells at 3.6 to 100 nM after 48 hrs by Western blot analysis; assay type: functional, cell-based
A549 [5] = experiment: Downregulation of HSP90 protein expression in human A549 cells at 3.6 to 100 nM after 48 hrs by Western blot analysis; assay type: functional, cell-based
How it was run: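 A549 cells treated with graded compound concentrations for 48 h. Whole-cell extracts were immunoblotted with antibody against HSP90.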

PC-9 = experiment: Cytotoxicity against human PC9 cells assessed as cell viability after 48 hrs by SRB assay; assay type: functional, cell-based; settings: PC-9, 48 h
How it was run: (§1)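 Human NSCLC lines (CL1-0, CL1-5, PC9, PC9IR) exposed to increasing compound concentrations for 48 h. Growth read by sulforhodamine B (SRB) staining, with IC50 in nM taken from the dose-response.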

[6] = Cytotoxicity against human PC9IR cells assessed as cell viability after 48 hrs by SRB assay; assay type: functional, cell-based; how it was run: as §1
[7] = Cytotoxicity against human CL1-0 cells assessed as cell viability after 48 hrs by SRB assay; assay type: functional, cell-based; settings: CL1-0, 48 h; how it was run: as §1
[8] = Cytotoxicity against human CL1-5 cells assessed as cell viability after 48 hrs by SRB assay; assay type: functional, cell-based; settings: CL1-5, 48 h; how it was run: as §1
A549 [9] = experiment: Downregulation of beta-catenin protein expression in human A549 cells at 3.6 to 100 nM after 48 hrs by Western blot analysis

For COc1ccc2c3c(c4cc(OC)c(OC)cc4c2c1)C[C@H]1[C@H](O)CCN1C3, the IC50 (KB) was 500 nM, the IC50 [1] was 640 nM and the IC50 (DU-145) was 850 nM. It also gave an IC50 (A549 [2]) of 270 nM.
For COc1ccc2c3c(c4cc(OC)c(OC)cc4c2c1)C[C@H]1C[C@@H](OC)CCN1C3, the IC50 (KB) was 5240 nM, the IC50 [1] was 3690 nM and the IC50 (DU-145) was 3570 nM. It also gave an IC50 (A549 [2]) of 7110 nM.
With COc1ccc2c3c(c4cc(OC)c(OC)cc4c2c1)C[C@H]1CC[C@@H](O)CN1C3 the IC50 (SK-BR-3) was 348 nM, the IC50 (KB) was 33 nM and the IC50 [1] was 45 nM. The IC50 (DU-145) was 66 nM and the IC50 (A549 [2]) was 82 nM.
COc1ccc2c3c(c4cc(OC)c(OC)cc4c2c1)C[C@H]1[C@@H](O)CCN1C3 gave an IC50 (KB) of 1830 nM, an IC50 [1] of 3420 nM and an IC50 (DU-145) of 3200 nM. It also gave an IC50 (A549 [2]) of 2810 nM.
Molecule COc1ccc2c3c(c4cc(OC)c(OC)cc4c2c1)C[C@H]1CC[C@H](O)CN1C3 has an IC50 (SK-BR-3) of 6440 nM, an IC50 (KB) of 2250 nM and an IC50 [1] of 3070 nM. The IC50 (DU-145) was 2250 nM and the IC50 (A549 [2]) was 2510 nM.
In the case of COC1=C[C@@H]2Cc3c(c4ccc(OC)cc4c4cc(OC)c(OC)cc34)CN2C1, the IC50 (KB) is reported as 12000 nM, the IC50 [1] is reported as 2640 nM and the IC50 (DU-145) is reported as 10300 nM. The IC50 (A549 [2]) was 5970 nM.
For COc1ccc2c3c(c4cc(OC)c(OC)cc4c2c1)C[C@H]1COCCN1C3, the IC50 (MRC5) was 252 nM and the IC50 (A549 [3]) was 40 nM.
With COc1ccc2c3c(c4cc(OC)c(OC)cc4c2c1)C[C@H]1C[C@H](O)[C@@H](O)CN1C3 the IC50 (KB) was 840 nM, the IC50 [1] was 2170 nM and the IC50 (DU-145) was 600 nM. The IC50 (A549 [2]) was 550 nM.
COc1ccc2c3c(c4cc(OC)c(OC)cc4c2c1)C[C@H]1[C@H](O)CCCN1C3 showed an IC50 (KB) of 300 nM, an IC50 [1] of 120 nM and an IC50 (DU-145) of 200 nM. It also gave an IC50 (A549 [2]) of 69 nM.
For COc1ccc2c3c(c4cc(OC)c(OC)cc4c2c1)C[C@H]1CCCCN1C3 [CRYPTOPLEURINE], the IC50 (HCT-8) was 1.91 nM, the Activity (A549 [4]) was “Active” and the Activity (A549 [5]) was “Active”. The IC50 (MRC5) was 14 nM, the IC50 (PC-9) was 5.5 nM and the IC50 [6] was 6.8 nM. The IC50 (A549 [3]) was 1.9 nM, the IC50 [7] was 5 nM and the IC50 [8] was 1.8 nM. The IC50 (KB) was 1.51 nM, the IC50 (DU-145) was 1.59 nM and the IC50 (A549 [2]) was 1.38 nM. The Activity (A549 [9]) was “Active”.
For COc1ccc2c3c(c4cc(OC)c(OC)cc4c2c1)C[C@H]1C[C@@H](O)CCN1C3, the IC50 (SK-BR-3) was 295 nM, the IC50 (KB) was 43 nM and the IC50 [1] was 78 nM. The IC50 (DU-145) was 59 nM and the IC50 (A549 [2]) was 72 nM.
